Assay results: ChEMBL document CHEMBL3758103, “Anti-herpetic and anti-dengue activity of abietane ferruginol analogues synthesized from (+)-dehydroabietylamine” (Eur J Med Chem, 2016)
The source made the active and inactive calls. The calls are words filed in the database; no cut-off is given here.

Experiments:
HeLa [1] = assay: Cytotoxicity against human HeLa cells assessed as cell growth inhibition after 48 hrs by MTT assay; assay type: functional, cell-based
Outline: (§1)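 MTT assay. Vero and HeLa cells plated at 2.0 × 10^4/well and preincubated 24 h; Jurkat and U937 plated at 3.0 × 10^4/well. Compounds were applied 48 h at 37 °C, 5% CO2, with 0.05% DMSO. Absorbance read at 570 nm and IC50 taken by linear regression. Values are the geometric mean of two experiments in quadruplicate.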

Jurkat [2] = assay: Cytotoxicity against human Jurkat cells assessed as cell growth inhibition after 48 hrs by MTT assay; assay type: functional, cell-based; outline: as §1
Vero [3] = assay: Cytotoxicity against African green monkey Vero cells assessed as cell growth inhibition after 48 hrs by MTT assay; assay type: cell-based; settings: Chlorocebus sabaeus; outline: as §1
Jurkat [4] = assay: Selectivity index, ratio of IC50 for African green monkey Vero cells to IC50 for human Jurkat cells; assay type: functional
Outline: (§2)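 SI calculated as Vero IC50 divided by HeLa, Jurkat or U937 IC50, all from the 48 h MTT assay.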

[5] = Cytotoxicity against human U937 cells assessed as cell growth inhibition after 48 hrs by MTT assay; assay type: functional, cell-based; settings: U-937, 48 h; outline: as §1
Vero [6] = assay: Selectivity index, ratio of IC50 for African green monkey Vero cells to IC50 for human U937 cells; assay type: functional; outline: as §2
Fusarium oxysporum = assay: Antifungal activity against Fusarium oxysporum ATCC 48112 assessed as microbial growth inhibition after 48 hrs by microdilution assay; assay type: functional, organism-based
Outline: (§3)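 Broth microdilution under CLSI M38-A with modifications, in duplicate, at final compound concentrations of 50–3.125 μg/mL. […] Values are the geometric mean of duplicate tests in three assays. Assay DMSO was 0.05%.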

Aspergillus fumigatus = assay: Antifungal activity against Aspergillus fumigatus ATCC 204305 assessed as microbial growth inhibition by microdilution assay; assay type: functional, organism-based; outline: as §3
Aspergillus flavus = assay: Antifungal activity against Aspergillus flavus ATCC 204304 assessed as microbial growth inhibition by microdilution assay; assay type: functional, organism-based; outline: as §3
Aspergillus terreus = assay: Antifungal activity against Aspergillus terreus CDC 317 assessed as microbial growth inhibition by microdilution assay; assay type: functional, organism-based; outline: as §3
Candida albicans = assay: Antifungal activity against Candida albicans […] assessed as microbial growth inhibition after 24 hrs by microdilution assay; assay type: functional, organism-based
Outline: (§4)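 Yeast microdilution by the AFST-EUCAST method at an inoculum of 1–5 × 10^5 CFU/mL, final compound concentrations 50–3.125 μg/mL, in duplicate. MIC is the lowest concentration giving 90% growth reduction after 24 h at 35 °C. Untreated inoculum served as negative control. Values are the geometric mean of duplicate tests in three assays.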

Candida parapsilosis = assay: Antifungal activity against Candida parapsilosis ATCC 22019 assessed as microbial growth inhibition after 24 hrs by microdilution assay; assay type: functional, organism-based; outline: as §4
Candida tropicalis = assay: Antifungal activity against Candida tropicalis ATCC 200956 assessed as microbial growth inhibition after 24 hrs by microdilution assay; assay type: functional, organism-based; outline: as §4
HeLa [7] = assay: Selectivity index, ratio of IC50 for African green monkey Vero cells to IC50 for human HeLa cells; assay type: functional; outline: as §2
Human alphaherpesvirus 1 [8] = assay: Antiviral activity against HHV1 CDC Atlanta infected in African green monkey Vero cells assessed as reduction of viral titer at maximal non-toxic concentration after 48 hrs by crystal violet staining assay relative to control; assay type: functional
Outline: (§5)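 End-point titration on Vero monolayers (2.0 × 10^4 cells/well, ≥80% confluent) with 10 TCID50 virus. Virus–compound mixtures (6.25–50 μg/mL) in DMEM/2% FBS with CMC (1% for HHV-1, 0.5% for HHV-2) were held 15 min at room temperature. Incubation was 48 h (HHV-1) or 72 h (HHV-2) at 37 °C, then formaldehyde/crystal violet staining and plaque counting. Read-out is the viral titer reduction factor. Two experiments in quadruplicate.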

Human alphaherpesvirus 2 [9] = assay: Antiviral activity against HHV-2 VR-734-G infected in African green monkey Vero cells assessed as reduction of viral titer at maximal non-toxic concentration after 72 hrs by crystal violet staining assay relative to control; assay type: functional; outline: as §5
Human alphaherpesvirus 2 [10] = assay: Antiviral activity against HHV-2 VR-734-G infected in African green monkey Vero cells assessed as maximal non toxic concentration causing reduction of viral titer after 72 hrs by crystal violet staining assay; assay type: functional; outline: as §5
Vero [11] = assay: Cytotoxicity against African green monkey Vero cells assessed as inhibition of cell proliferation after 72 hrs; assay type: cell-based; settings: Chlorocebus sabaeus
Human alphaherpesvirus 1 [12] = assay: Antiviral activity against HHV-1 CDC Atlanta infected in African green monkey Vero cells assessed as reduction in plaque formation administered post viral infection after 72 hrs by crystal violet staining technique; assay type: functional, organism-based; settings: Human alphaherpesvirus 1, CDC Atlanta, Vero, 72 h; read-out: EC50
Outline: (§6)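 Plaque reduction on Vero monolayers (2.5 × 10^4 cells/well) infected with 100 PFU/well. Pre-infection arm: virus–compound mixture added for 1 h at 37 °C, PBS wash, then CMC overlay. Post-infection arm: virus adsorbed 1 h, washed, then compound given in CMC. CMC was 1% for HHV-1, 0.75% for HHV-2 and 2% for DENV-2. Plates ran 72 h (HHV) or 8 days (DENV-2) before crystal violet staining. EC50 came from linear regression over ≥4 dilutions in quadruplicate.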

Human alphaherpesvirus 2 [13] = assay: Antiviral activity against HHV-2 VR-734-G infected in African green monkey Vero cells assessed as reduction in plaque formation administered post viral infection after 72 hrs by crystal violet staining technique; assay type: functional, organism-based; settings: Human alphaherpesvirus 2, VR-734-G; outline: as §6

Compound | IC50 (HeLa [1]) | IC50 (Jurkat [2]) | IC50 (Vero [3]) | Ratio IC50 (Jurkat [4]) | IC50 [5] | Ratio IC50 (Vero [6]) | Activity (Fusarium oxysporum) | Activity (Aspergillus fumigatus) | Activity (Aspergillus flavus) | Activity (Aspergillus terreus) | Activity (Candida albicans) | Activity (Candida parapsilosis) | Activity (Candida tropicalis) | Ratio IC50 (HeLa [7]) | fold change (FC) (Human alphaherpesvirus 1 [8]) | fold change (FC) (Human alphaherpesvirus 2 [9]) | MNTD (Human alphaherpesvirus 2 [10]) | IC50 (Vero [11]) | EC50 (Human alphaherpesvirus 1 [12]) | EC50 (Human alphaherpesvirus 2 [13])
CC(=O)O[C@H]1C(=O)[C@@]2(C)[C@H]([C@H](OC(=O)c3ccccc3)[C@]3(O)C[C@H](OC(=O)[C@H](O)[C@@H](NC(=O)c4ccccc4)c4ccccc4)C(C)=C1C3(C)C)[C@]1(OC(C)=O)CO[C@@H]1C[C@@H]2O [PACLITAXEL] | 0.099 µM | 0.0005 µM | 0.65 µM |  |  |  |  |  |  |  |  |  |  |  |  |  |  |  |  | 
Cc1ccc(S(=O)(=O)NC[C@]2(C)CCC[C@]3(C)c4cc(O)c(C(C)C)cc4CC[C@@H]23)cc1 | > 50 µM | 30.9 µM | 82.5 µM | 2.7 | 36 µM | 2.3 | inactive | inactive | inactive | inactive | inactive | inactive | inactive |  |  |  |  |  |  | 
CC(=O)Oc1cc2c(cc1C(C)C)C(=O)C[C@H]1[C@](C)(CN3C(=O)c4c(Cl)c(Cl)c(Cl)c(Cl)c4C3=O)CCC[C@]21C | 7.3 µM | 12.3 µM | > 320 µM | >26 | 8.3 µM | >38.5 | inactive | inactive | inactive | inactive | inactive | inactive | inactive | >43.8 |  |  |  |  |  | 
CC(C)c1cc2c(cc1O)[C@@]1(C)CCC[C@@](C)(CN)[C@@H]1CC2 | > 80 µM | 49.4 µM | 39.8 µM | 0.8 | > 80 µM |  | inactive | inactive | inactive | inactive | inactive | inactive | inactive |  |  |  |  |  |  | 
CC(C)c1cc2c(cc1O)[C@@]1(C)CCC[C@@](C)(CN3C(=O)c4c(Cl)c(Cl)c(Cl)c(Cl)c4C3=O)[C@@H]1CC2 | 29 µM | 21.9 µM | 267 µM | 12.2 | > 40 µM |  | inactive | inactive | inactive | inactive | inactive | inactive | inactive | 9.2 |  |  |  |  |  | 
CC(=O)Oc1cc2c(cc1C(C)C)/C(=N\S(=O)(=O)c1ccc(C)cc1)C[C@H]1[C@](C)(CN3C(=O)c4c(Cl)c(Cl)c(Cl)c(Cl)c4C3=O)CCC[C@]21C | > 30 µM | > 30 µM |  |  | > 30 µM |  | inactive | inactive | inactive | inactive | inactive | inactive | inactive |  |  |  |  |  |  | 
CC(C)c1cc2c(cc1O)[C@@]1(C)CCCC(C)(C)[C@@H]1CC2 [FERRUGINOL] | 64.9 µM | 48.2 µM | 90.4 µM | 1.9 | 21.3 µM | 4.2 | inactive | inactive | inactive | inactive | inactive | inactive | inactive | 1.4 |  |  |  |  |  | 
COc1cccc2c1C(=O)c1c(O)c3c(c(O)c1C2=O)C[C@@](O)(C(=O)CO)C[C@@H]3O[C@H]1C[C@H](N)[C@H](O)[C@H](C)O1 [DOXORUBICIN] | 0.834 µM | 0.012 µM | 1.93 µM |  | 0.077 µM |  |  |  |  |  |  |  |  |  |  |  |  |  |  | 
CC(=O)Oc1cc2c(cc1C(C)C)CC[C@H]1[C@](C)(CN3C(=O)c4c(Cl)c(Cl)c(Cl)c(Cl)c4C3=O)CCC[C@]21C | > 40 µM | > 40 µM |  |  | > 40 µM |  | inactive | inactive | inactive | inactive | inactive | inactive | inactive |  |  |  |  |  |  | 
CC(=O)Oc1cc2c(cc1C(C)C)CC[C@H]1[C@](C)(CN3C(=O)c4ccccc4C3=O)CCC[C@]21C | > 50 µM | > 50 µM |  |  | > 50 µM |  | inactive | inactive | inactive | inactive | inactive | inactive | inactive |  |  |  |  |  |  | 
Nc1nc2c(ncn2COCCO)c(=O)[nH]1 [ACYCLOVIR] |  |  |  |  |  |  |  |  |  |  |  |  |  |  | 10000 | 1000 | 6.7 µM | > 1.7 mM | 2200 nM | 270 nM
